ChEMBL document CHEMBL1122297, “Stereospecific synthesis of chiral metabolites of ifosfamide and their determination in the urine” (J Med Chem, 1983)

Experiments:
[1] = Metabolite of ifosfamide determined in urine; NF-Not found; assay type: ADME, tissue-based; conditions: human
[2] = Active metabolite of ifosfamide determined in humans; A-Active; assay type: ADME; conditions: human
[3] = Portion of holoxan excreted in the form of the metabolite from 1300 mL of urine on day 8 was determined in embryonal rhabdomyosarcoma patients treated with ifosfamide; assay type: ADME; conditions: human, in vivo
Method in brief: (§1)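 Patients received ifosfamide at 2 g per day for 10 days, and daily urine was collected. Urine from days 1 and 2 was dropped because it had been stored at room temperature. Solids were centrifuged off. Supernatant was examined by 31P NMR, and amounts were taken from the electronically integrated spectra.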

[4] = Portion of holoxan excreted in the form of the metabolite from 2310 mL of urine on day 4 was determined in embryonal rhabdomyosarcoma patients treated with ifosfamide; assay type: ADME, tissue-based; conditions: human, in vivo; method in brief: as §1
[5] = Portion of holoxan excreted in the form of the metabolite from 1200 mL of urine on day 3 was determined in embryonal rhabdomyosarcoma patients treated with ifosfamide; assay type: ADME; conditions: human, in vivo; method in brief: as §1
[6] = Quantity of the metabolite found in the urine of the embryonal rhabdomyosarcoma patients treated with ifosfamide from 1300 mL of urine tested on day 6; assay type: ADME; conditions: human; method in brief: as §1
[7] = Portion of holoxan excreted in the form of the metabolite from 1700 mL of urine on day 5 was determined in embryonal rhabdomyosarcoma patients treated with ifosfamide; assay type: ADME, tissue-based; conditions: human, in vivo; method in brief: as §1
[8] = Quantity of the metabolite found in the urine of the embryonal rhabdomyosarcoma patients treated with ifosfamide from 1200 mL of urine tested on day 3; assay type: ADME, tissue-based; conditions: human; method in brief: as §1
[9] = Portion of holoxan excreted in the form of the metabolite from 1500 mL of urine on day 9 was determined in embryonal rhabdomyosarcoma patients treated with ifosfamide; assay type: ADME, tissue-based; conditions: human, in vivo; method in brief: as §1
[10] = Quantity of the metabolite found in the urine of the embryonal rhabdomyosarcoma patients treated with ifosfamide from 2310 mL of urine tested on day 4; assay type: ADME; conditions: human; method in brief: as §1
[11] = Portion of holoxan excreted in the form of the metabolite from 1300 mL of urine on day 6 was determined in embryonal rhabdomyosarcoma patients treated with ifosfamide; assay type: ADME; conditions: human, in vivo; method in brief: as §1
[12] = Portion of holoxan excreted in the form of the metabolite from 1200 mL of urine on day 7 was determined in embryonal rhabdomyosarcoma patients treated with ifosfamide; assay type: ADME; conditions: human, in vivo; method in brief: as §1
[13] = Quantity of the metabolite found in the urine of the embryonal rhabdomyosarcoma patients treated with ifosfamide from 1500 mL of urine tested on day 9; assay type: ADME; conditions: human; method in brief: as §1
[14] = Quantity of the metabolite found in the urine of the embryonal rhabdomyosarcoma patients treated with ifosfamide from 1300 mL of urine tested on day 8; assay type: ADME, tissue-based; conditions: human; method in brief: as §1
[15] = Quantity of the metabolite found in the urine of the embryonal rhabdomyosarcoma patients treated with ifosfamide from 1600 mL of urine tested on day 10; assay type: ADME; conditions: human; method in brief: as §1
[16] = Quantity of the metabolite found in the urine of the embryonal rhabdomyosarcoma patients treated with ifosfamide from 1700 mL of urine tested on day 5; assay type: ADME; conditions: human; method in brief: as §1
[17] = Portion of holoxan excreted in the form of the metabolite from 1600 mL of urine on day 10 was determined in embryonal rhabdomyosarcoma patients treated with ifosfamide; assay type: ADME, tissue-based; conditions: human, in vivo; method in brief: as §1
[18] = Quantity of the metabolite found in the urine of the embryonal rhabdomyosarcoma patients treated with ifosfamide from 1200 mL of urine tested on day 7; assay type: ADME; conditions: human; method in brief: as §1
[19] = Percent ratio of the enantiomeric form (+)R extracted from the urine of alveolar rhabdomyosarcoma patients was determined; assay type: ADME, tissue-based; conditions: human
Method in brief: (§2)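 Patients were dosed with ifosfamide at 2 g per day for 10 days. Solids were centrifuged out of the urine. The supernatant was extracted with chloroform and with ethyl acetate before the enantiomeric composition was determined, because signals of parent drug and metabolite overlapped in crude concentrated urine.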

[20] = Percent ratio of the enantiomeric form (+)R extracted from the urine of embryonal rhabdomyosarcoma patients was determined; assay type: ADME; conditions: human; method in brief: as §2
[21] = Percent ratio of the enantiomeric form (-)S extracted from the urine of embryonal rhabdomyosarcoma patients was determined; assay type: ADME, tissue-based; conditions: human; method in brief: as §2
[22] = Percent ratio of the enantiomeric form (-)S extracted from the urine of alveolar rhabdomyosarcoma patients was determined; assay type: ADME, tissue-based; conditions: human; method in brief: as §2

SMILES | Activity [1] | Activity [2] | Excretion [3] | Excretion [4] | Excretion [5] | Quantity [6] | Excretion [7] | Quantity [8] | Excretion [9] | Quantity [10] | Excretion [11] | Excretion [12] | Quantity [13] | Quantity [14] | Quantity [15] | Quantity [16] | Excretion [17] | Quantity [18] | Extraction [19] | Extraction [20] | further results
O=CCCOP(=O)(NCCCl)NCCCl | Not found | Active |  |  |  |  |  |  |  |  |  |  |  |  |  |  |  |  |  |  | 
O=C(O)CCOP(=O)(NCCCl)NCCCl |  |  | 61.7% | 65.5% | 39.8% | 348 mg | 40.2% | 70 mg | 100% | 62 mg | 91.5% | 74% | 186 mg | 56 mg | 130 mg | 70 mg | 61% | 312 mg |  |  | 
O=P1(NCCCl)NCCCO1 (stereo not drawn) |  |  | 61.7% | 65.5% | 39.8% | 434 mg | 40.2% | 198 mg | 100% | 432 mg | 91.5% | 74% | 310 mg | 338 mg | 320 mg | 258 mg | 61% | 348 mg | 72% | 45% | Extraction [21]: 55%; Extraction [22]: 28%
NP1(=O)OCCCN1CCCl (stereo not drawn) |  |  | 61.7% | 65.5% | 39.8% | 243 mg | 40.2% | 64 mg | 100% | 163 mg | 91.5% | 74% | 231 mg | 130 mg | 160 mg | 95 mg | 61% | 180 mg | 13% | 27% | Extraction [21]: 73%; Extraction [22]: 87%
O=C1CCOP(=O)(NCCCl)N1CCCl (stereo not drawn) [4-KETOIFOSFAMIDE] |  |  | 61.7% | 65.5% | 39.8% | 136 mg | 40.2% | 44 mg | 100% | 34 mg | 91.5% | 74% | 24 mg | 78 mg | 66 mg | 81 mg | 61% | 84 mg |  |  | 
O=P1(NCCCl)OCCC(O)N1CCCl (stereo not drawn) [ALDOIFOSFAMIDE] | Not found | Active |  |  |  |  |  |  |  |  |  |  |  |  |  |  |  |  |  |  | 
O=P1(NCCCl)OCCCN1CCCl (stereo not drawn) [IFOSFAMIDE] |  |  | 61.7% | 65.5% | 39.8% | 500 mg | 40.2% | 348 mg | 100% | 442 mg | 91.5% | 74% | 1100 mg | 494 mg | 421 mg | 200 mg | 61% | 432 mg | 57% | 55% | Extraction [21]: 45%; Extraction [22]: 43%
O=P(O)(NCCCl)NCCCl [PALIFOSFAMIDE] | Not found | Active |  |  |  |  |  |  |  |  |  |  |  |  |  |  |  |  |  |  | 
